Laboratory results published in ChEMBL document CHEMBL4689842, “EUbOPEN Chemogenomics Library wave 1” (2021).

Tested on: HEK-293T
Test: Multiplex assay against HEK293T;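 as to Population Tubulin-Different-Phenotype (%): share of the cells with healthy nuclei that show this phenotype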
Type: toxicity, cell-based
Settings: human
Procedure, shortened: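 Phenotypes for tubulin, mitochondrial mass and membrane permeability are expressed as per cents of healthy-nucleus cells. Cells were stained live at seeding with Hoechst33342, BioTracker Green Microtubule Cytoskeleton Dye, MitoTracker Red and Annexin V Alexa Fluor 680, then imaged after compound addition on a CQ1 microscope at 37°C and 5% CO2. Machine-learning gating in CellPathfinder separated Hoechst high-intensity objects from normal cells, divided normal cells by nuclear state (healthy, pyknosed, fragmented) and divided pyknosed cells into mitotic or apoptotic.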

[1] = 12 h, 1 µM, compound concentration 1 uM, replicate 1
[2] = 12 h, 1 µM, compound concentration 1 uM, replicate 2
[3] = 12 h, 10 µM, compound concentration 10 uM, replicate 1
[4] = 12 h, 10 µM, compound concentration 10 uM, replicate 2
[5] = 24 h, 1 µM, compound concentration 1 uM, replicate 1
[6] = 24 h, 1 µM, compound concentration 1 uM, replicate 2
[7] = 24 h, 10 µM, compound concentration 10 uM, replicate 1
[8] = 24 h, 10 µM, compound concentration 10 uM, replicate 2
[9] = 48 h, 1 µM, compound concentration 1 uM, replicate 1
[10] = 48 h, 1 µM, compound concentration 1 uM, replicate 2
[11] = 48 h, 10 µM, compound concentration 10 uM, replicate 1
[12] = 48 h, 10 µM, compound concentration 10 uM, replicate 2

CCCSc1nc(N[C@@H]2C[C@H]2c2ccc(F)c(F)c2)c2nnn([C@@H]3C[C@H](OCCO)[C@@H](O)[C@H]3O)c2n1 [TICAGRELOR]
Population Apoptotic (%) [1]: 56% | Population Fragmented Nuclei (%) [1]: 19% | Population Healthy Nuclei (%) [1]: 35% | Population Hoechst High Intensity Objects (%) [1]: 18% | Population Membrane Permeable-Phenotype (%) [1]: 4% | Population Mitochondria Different-Phenotype (%) [1]: 89% | Population Mitotic Cells (%) [1]: 43% | Population Normal (%) [1]: 81% | Population Pyknosed Nuclei (%) [1]: 45% | Population Tubulin-Different-Phenotype (%) [1]: 54% | Total Cell Count [1]: 167 | Population Apoptotic (%) [2]: 9% | Population Fragmented Nuclei (%) [2]: 3% | Population Healthy Nuclei (%) [2]: 49% | Population Hoechst High Intensity Objects (%) [2]: 3% | Population Membrane Permeable-Phenotype (%) [2]: 10% | Population Mitochondria Different-Phenotype (%) [2]: 21% | Population Mitotic Cells (%) [2]: 90% | Population Normal (%) [2]: 96% | Population Pyknosed Nuclei (%) [2]: 46% | Population Tubulin-Different-Phenotype (%) [2]: 27% | Total Cell Count [2]: 190 | Population Apoptotic (%) [3]: 68% | Population Fragmented Nuclei (%) [3]: 34% | Population Healthy Nuclei (%) [3]: 4% | Population Hoechst High Intensity Objects (%) [3]: 20% | Population Membrane Permeable-Phenotype (%) [3]: 14% | Population Mitochondria Different-Phenotype (%) [3]: 85% | Population Mitotic Cells (%) [3]: 31% | Population Normal (%) [3]: 79% | Population Pyknosed Nuclei (%) [3]: 60% | Population Tubulin-Different-Phenotype (%) [3]: 85% | Total Cell Count [3]: 178 | Population Apoptotic (%) [4]: 85% | Population Fragmented Nuclei (%) [4]: 6% | Population Healthy Nuclei (%) [4]: 26% | Population Hoechst High Intensity Objects (%) [4]: 4% | Population Membrane Permeable-Phenotype (%) [4]: 2% | Population Mitochondria Different-Phenotype (%) [4]: 95% | Population Mitotic Cells (%) [4]: 14% | Population Normal (%) [4]: 95% | Population Pyknosed Nuclei (%) [4]: 66% | Population Tubulin-Different-Phenotype (%) [4]: 93% | Total Cell Count [4]: 176 | Population Apoptotic (%) [5]: 46% | Population Fragmented Nuclei (%) [5]: 23% | Population Healthy Nuclei (%) [5]: 32% | Population Hoechst High Intensity Objects (%) [5]: 18% | Population Membrane Permeable-Phenotype (%) [5]: 2% | Population Mitochondria Different-Phenotype (%) [5]: 75% | Population Mitotic Cells (%) [5]: 53% | Population Normal (%) [5]: 81% | Population Pyknosed Nuclei (%) [5]: 44% | Population Tubulin-Different-Phenotype (%) [5]: 45% | Total Cell Count [5]: 181 | Population Apoptotic (%) [6]: 18% | Population Fragmented Nuclei (%) [6]: 4% | Population Healthy Nuclei (%) [6]: 62% | Population Hoechst High Intensity Objects (%) [6]: 3% | Population Membrane Permeable-Phenotype (%) [6]: 7% | Population Mitochondria Different-Phenotype (%) [6]: 28% | Population Mitotic Cells (%) [6]: 81% | Population Normal (%) [6]: 96% | Population Pyknosed Nuclei (%) [6]: 33% | Population Tubulin-Different-Phenotype (%) [6]: 48% | Total Cell Count [6]: 257 | Population Apoptotic (%) [7]: 76% | Population Fragmented Nuclei (%) [7]: 35% | Population Healthy Nuclei (%) [7]: 6% | Population Hoechst High Intensity Objects (%) [7]: 21% | Population Mitochondria Different-Phenotype (%) [7]: 77% | Population Mitotic Cells (%) [7]: 23% | Population Normal (%) [7]: 78% | Population Pyknosed Nuclei (%) [7]: 57% | Population Tubulin-Different-Phenotype (%) [7]: 88% | Total Cell Count [7]: 178 | Population Apoptotic (%) [8]: 89% | Population Fragmented Nuclei (%) [8]: 4% | Population Healthy Nuclei (%) [8]: 26% | Population Hoechst High Intensity Objects (%) [8]: 7% | Population Membrane Permeable-Phenotype (%) [8]: 0% | Population Mitochondria Different-Phenotype (%) [8]: 95% | Population Mitotic Cells (%) [8]: 10% | Population Normal (%) [8]: 92% | Population Pyknosed Nuclei (%) [8]: 69% | Population Tubulin-Different-Phenotype (%) [8]: 95% | Total Cell Count [8]: 182 | Population Apoptotic (%) [9]: 55% | Population Fragmented Nuclei (%) [9]: 23% | Population Healthy Nuclei (%) [9]: 40% | Population Hoechst High Intensity Objects (%) [9]: 12% | Population Membrane Permeable-Phenotype (%) [9]: 3% | Population Mitochondria Different-Phenotype (%) [9]: 51% | Population Mitotic Cells (%) [9]: 44% | Population Normal (%) [9]: 87% | Population Pyknosed Nuclei (%) [9]: 36% | Population Tubulin-Different-Phenotype (%) [9]: 50% | Total Cell Count [9]: 216 | Population Apoptotic (%) [10]: 11% | Population Fragmented Nuclei (%) [10]: 5% | Population Healthy Nuclei (%) [10]: 78% | Population Hoechst High Intensity Objects (%) [10]: 4% | Population Membrane Permeable-Phenotype (%) [10]: 4% | Population Mitochondria Different-Phenotype (%) [10]: 12% | Population Mitotic Cells (%) [10]: 88% | Population Normal (%) [10]: 95% | Population Pyknosed Nuclei (%) [10]: 16% | Population Tubulin-Different-Phenotype (%) [10]: 31% | Total Cell Count [10]: 492 | Population Apoptotic (%) [11]: 81% | Population Fragmented Nuclei (%) [11]: 38% | Population Healthy Nuclei (%) [11]: 3% | Population Hoechst High Intensity Objects (%) [11]: 24% | Population Membrane Permeable-Phenotype (%) [11]: 50% | Population Mitochondria Different-Phenotype (%) [11]: 75% | Population Mitotic Cells (%) [11]: 18% | Population Normal (%) [11]: 75% | Population Pyknosed Nuclei (%) [11]: 58% | Population Tubulin-Different-Phenotype (%) [11]: 75% | Total Cell Count [11]: 173 | Population Apoptotic (%) [12]: 92% | Population Fragmented Nuclei (%) [12]: 7% | Population Healthy Nuclei (%) [12]: 29% | Population Hoechst High Intensity Objects (%) [12]: 5% | Population Membrane Permeable-Phenotype (%) [12]: 2% | Population Mitochondria Different-Phenotype (%) [12]: 97% | Population Mitotic Cells (%) [12]: 7% | Population Normal (%) [12]: 94% | Population Pyknosed Nuclei (%) [12]: 63% | Population Tubulin-Different-Phenotype (%) [12]: 86% | Total Cell Count [12]: 164
